Assay outcomes (PubChem BioAssay)
mIAP activ: increases mouse intestinal alkaline phosphatase activity; AID 2805; 0.24% of 330,000 active; activation factor at 10 µM; muIAP, CDP-Star luminescence, 30 min; active compounds read high; 1 = vehicle-only enzyme signal, 0 = enzyme-free wells;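 active means activation factor of at least 2 at 20 µM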
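Assay system: mouse IAP enzyme; reagent: chemiluminescent substrate CDP-Star; dosing: test compounds delivered from DMSO solution; schedule: 30 min at room temperature; measured by: luminescence from enzymatic CDP-Star hydrolysis; controls: DMSO-only wells and no-enzyme negative control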
hIAP activ: human IAP activation; P09923; purified human IAP, CDP-Star luminescence, 30 min; active compounds read high; 1 = vehicle-only enzyme, 0 = enzyme-free background; activation factor at 10 µM; 0.16% of 330,000 active; AID 2524;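 active means activation factor of the enzyme at least 2-fold when tested at 20 µM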
Target sequence (P09923 whole entry, looked up): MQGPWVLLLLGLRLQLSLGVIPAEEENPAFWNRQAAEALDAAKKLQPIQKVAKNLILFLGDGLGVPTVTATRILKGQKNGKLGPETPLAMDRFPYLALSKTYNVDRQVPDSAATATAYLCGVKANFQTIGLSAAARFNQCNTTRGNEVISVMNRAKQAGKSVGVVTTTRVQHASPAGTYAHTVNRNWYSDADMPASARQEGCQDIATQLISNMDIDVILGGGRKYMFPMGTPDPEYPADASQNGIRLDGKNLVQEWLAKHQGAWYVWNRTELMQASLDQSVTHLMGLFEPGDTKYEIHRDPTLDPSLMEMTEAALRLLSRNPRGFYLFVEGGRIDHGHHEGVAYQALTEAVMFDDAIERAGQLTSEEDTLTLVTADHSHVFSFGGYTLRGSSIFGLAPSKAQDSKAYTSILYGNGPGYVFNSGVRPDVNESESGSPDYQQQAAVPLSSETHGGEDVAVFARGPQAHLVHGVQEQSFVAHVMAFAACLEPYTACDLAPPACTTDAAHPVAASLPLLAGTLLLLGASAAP
bIAP inhibitor: intestinal alkaline phosphatase (bovine) inhibition; purified bovine IAP, CDP-star luminescence, 30 min; inhibition, % at 20 µM; 190,000 tested, under 10 active; AID 1019;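 active means over 50% inhibition of intestinal alkaline phosphatase at 20 µM in the single-dose screen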
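Assay system – bovine IAP enzyme · Quantity – bovine IAP at 1/65,000,000 final dilution · Detection – CDP-star luminescence signal · Times – 30 min reaction at room temperature · Also added – CDP-star substrate at 30 µM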
mIAP block: blocks mouse intestinal alkaline phosphatase | inhibition, % at 10 µM | AID 2806 | purified mouse IAP, CDP-Star luminescence, 30 min | 0.2% of 330,000 active;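 active means inhibition of at least 40% at 10 µM in the primary screen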;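 further: plate controls were DMSO with enzyme for no effect and no enzyme wells for full effect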
bIAP act: increases bovine intestinal alkaline phosphatase activity. activation factor at 20 µM. AID 1016. purified bovine IAP, CDP-star luminescence, 30 min; active compounds read high; fold of DMSO-control signal, blank-subtracted. 0.17% of 200,000 active;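 active means activation factor of 2 or more at 20 µM, a signal rise over negative controls twice the positive control's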
hIAP inh: human IAP inhibition | 0.12% of 330,000 active | P09923 | purified IAP, CDP-Star luminescence, 30 min | inhibition, % at 10 µM;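 active means inhibition reaching a set limit with compound at 10 µM in the primary screen, cut at about 35% in these data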;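 further: plate controls were DMSO wells with enzyme for no effect and no-enzyme buffer wells for full effect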
mIAP inh conf: mouse IAP inhibition confirmation; 4.7% of 11,000 active; AID 434971; shares compounds with mIAP block; inhibition, % at 10 µM; purified mouse IAP, CDP-Star luminescence, 30 min;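 active means inhibition of at least 40% at 10 µM in either of the two replicates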;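 further: plate controls were DMSO wells with enzyme for no effect and buffer wells lacking enzyme for full effect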
Active calls of the source: *. Sampled rows, rich in hits. Any-hit rate of the full collection: about 0.72%.

`COc1ccc(C(=O)O)cc1S(=O)(=O)Nc1ccccc1C(=O)NCc1ccc2c(c1)OCO2` gave mIAP activ 0.93, hIAP activ 1, mIAP block 8 and hIAP inh -5.
`CC(C)CN(C(=O)C1CCCO1)C1CCS(=O)(=O)C1` (stereo unspecified) gave mIAP activ 0.92, hIAP activ 0.84, mIAP block 8 and hIAP inh 16.
`Cn1nc(OC(=O)Nc2ccccc2)cc1C(F)(F)F` gave mIAP activ 1.1, hIAP activ 1.3, bIAP inhibitor 9, mIAP block -14, bIAP act 0.9 and hIAP inh -34.
Screening Oc1ccc(-c2csc(Nc3ccccn3)n2)cc1O returned mIAP activ 0.38, hIAP activ 1, mIAP block 62*, hIAP inh -1 and mIAP inh conf 77*.
`O=C(N/N=C/c1cccnc1)c1cc(O)c(O)c(O)c1` gave mIAP activ 0.58, hIAP activ 1.1, mIAP block 42*, hIAP inh -14 and mIAP inh conf 58*.
`COc1ccc(C(=S)N2CCOCC2)cc1OC(=O)c1ccccc1Cl` gave mIAP activ 0.95, hIAP activ 0.83, mIAP block 5 and hIAP inh 17.
CCOc1ccc(S(=O)(=O)Nc2cc(Sc3ncn[nH]3)c3oc(=O)sc3c2)cc1 was read as mIAP activ 0.28, hIAP activ 0.87, bIAP inhibitor -35, mIAP block 72*, bIAP act 1.4, hIAP inh 13 and mIAP inh conf 82*.
Cc1nc(N)sc1-c1csc(Nc2ccc(S(N)(=O)=O)cc2)n1 was read as mIAP activ 0.33, hIAP activ 1.1, mIAP block 67*, hIAP inh -10 and mIAP inh conf 68*.
O=C1c2ccccc2S(=O)(=O)c2cc(N3CCC(C(=O)N4CCCCC4)CC3)ccc21 was read as mIAP activ 1, hIAP activ 0.81, mIAP block -2 and hIAP inh 19.
Screening Cc1ccc(C(=O)Nc2nnc(CC(=O)N/N=C/c3ccc(O)c(O)c3)s2)cc1 returned mIAP activ 0.42, hIAP activ 0.84, mIAP block 58*, hIAP inh 16 and mIAP inh conf 79*.
`CC(=O)Nc1ccc(S(=O)(=O)/N=C2/NC(=O)/C(=C\c3ccco3)S2)cc1` gave mIAP activ 0.54, hIAP activ 0.95, bIAP inhibitor -18, mIAP block 46*, bIAP act 1.2, hIAP inh 5 and mIAP inh conf 49*.
For O=C(CNC(=S)N(CCCN1CCOCC1)Cc1cccs1)NCCCN1CCOCC1 the results were mIAP activ 0.85, hIAP activ 0.95, bIAP inhibitor -10, mIAP block 15, bIAP act 1.1 and hIAP inh 5.
`Cc1cc(/C=C2\SC(=S)NC2=O)c(C)n1-c1ccc(O)cc1` gave mIAP activ 0.27, hIAP activ 0.88, mIAP block 73*, hIAP inh 12 and mIAP inh conf 71*.
CC(C)c1ccc(S(=O)(=O)N2CCN(C(=O)Cc3ccsc3)CC2)cc1 was read as mIAP activ 0.99, hIAP activ 0.95, mIAP block 1 and hIAP inh 5.
`COCCn1nnnc1C(c1cc2cc(C)ccc2[nH]c1=O)N1CCCCCC1` (stereo unspecified) gave mIAP activ 0.33, hIAP activ 0.92, bIAP inhibitor -13, mIAP block 67*, bIAP act 1.1, hIAP inh 8 and mIAP inh conf 70*.
Screening O=C(COC(=O)CN1C(=O)C2CCCCC2C1=O)NNC(=O)c1ccc(Cl)cc1 (stereo unspecified) returned mIAP activ 0.83, hIAP activ 0.95, mIAP block 17 and hIAP inh 5.
For CSC1=C(C#N)C(c2ccccc2)C(C(C)=O)=C(C)N1 (stereo unspecified) the results were mIAP activ 0.99, hIAP activ 0.93, bIAP inhibitor 8, mIAP block 1, bIAP act 0.9 and hIAP inh 7.
Screening Cc1ccccc1C(C)NS(=O)(=O)c1ccc2c(c1)OCCO2 (stereo unspecified) returned mIAP activ 0.95, hIAP activ 0.97, mIAP block 5 and hIAP inh 3.
For COc1cccc(-c2cc(C(=O)Nc3ccc(N(C)C(C)=O)cc3)c3cc(Br)ccc3n2)c1 the results were mIAP activ 0.85, hIAP activ 1.1, mIAP block 15 and hIAP inh -8.
`COc1ccc(Nc2nc(N)c([N+](=O)[O-])c(NC3CCCCC3)n2)cc1` gave mIAP activ 0.86, hIAP activ 0.92, mIAP block 14 and hIAP inh 8.
Screening Cc1ccc(NC(=O)c2sccc2C)nc1 returned mIAP activ 0.99, hIAP activ 1, mIAP block 1 and hIAP inh 0.
For O=C(N/N=C/c1cc2c(cc1[N+](=O)[O-])OCO2)c1ccccn1 the results were mIAP activ 0.6, hIAP activ 1, mIAP block 40*, hIAP inh 0 and mIAP inh conf 58*.
`CN(C)S(=O)(=O)c1cccc(COC(=O)Cc2c(F)cccc2Cl)c1` gave mIAP activ 1, hIAP activ 1.2, mIAP block -1 and hIAP inh -17.
Screening COc1ccc(/C=N/N2C(=O)CSC2=S)cc1 returned mIAP activ 0.53, hIAP activ 1, bIAP inhibitor -16, mIAP block 47*, bIAP act 1.2, hIAP inh -3 and mIAP inh conf 60*.
Screening Cc1ccc(S(=O)(=O)/N=C2/NC(=O)/C(=C\c3ccccc3)S2)cc1 returned mIAP activ 0.97, hIAP activ 1.1, mIAP block 3 and hIAP inh -8.
For O=C1NC(=Nc2ccc(O)cc2)S/C1=C\C=C\c1ccco1 the results were mIAP activ 0.31, hIAP activ 0.95, mIAP block 69*, hIAP inh 5 and mIAP inh conf 88*.
`O=C(c1cc(NC(=O)C23CC4CC(CC(C4)C2)C3)cc(NC(=O)C23CC4CC(CC(C4)C2)C3)c1)N1CCCCC1` gave mIAP activ 2.1*, hIAP activ 0.94, bIAP inhibitor 13, mIAP block -106, bIAP act 0.9, hIAP inh 6 and mIAP inh conf -106.
